Experimental data as given in PMC9742152 (ChemMedChem, 2022).
Read-outs that look alike come from different tables or passages of the source.

Assays:
[1] = system: Bovine brain tubulin; test: Inhibition of [3H]colchicine binding to tubulin; details: 5 μM inhibitor, 5.0 μM [3H]colchicine, 1.0 μM tubulin, mean ±SD
[2] = cited from earlier work
[3] = system: Bovine brain tubulin; test: Inhibition of tubulin assembly; format: biochemical; details: for IC50: read-out: Tubulin assembly IC50, 10 μM tubulin, mean ±SD
[4] = system: MCF-7 breast cancer cells; test: Anti-proliferative assay, MCF-7 cells; format: cell-based, human; details: read-out: GI50 MCF-7
How it was run: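 MCF-7 cells kept at 37 °C, 5% CO2 in RPMI 1640 with 17% FBS, 2 mM L-glutamine and gentamicin, in full (not estrogen-deprived) media; seeded 5000 cells/well, grown 24 h without compound, then exposed to test compound at 10−9–10−4 M or vehicle. Cell protein measured by sulforhodamine B staining at 96 h; GI50 is the mean of two determinations.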

[5] = Hydrolysis in wet DMSO-d6 at 25 °C followed by 1H NMR; details: for % hydrolysed (conversion into the phenol) after 30 days: wet DMSO-d6, room temperature, water/substrate ~60:1
[6] = system: MDA MB-231 breast cancer cells; test: Anti-proliferative assay, MDA MB-231 cells; format: cell-based, human; details: read-out: GI50 MDA MB-231
How it was run: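 MDA MB-231 cells kept at 37 °C, 5% CO2 in RPMI-1640 with 10% FBS, penicillin and streptomycin; seeded 8000 cells/well, allowed to adhere 24 h, then given test compound or vehicle. BrdU incorporation kit assay run at 48 h; signal expressed as percent of mean control to derive GI50; experiments in triplicate, mean of three determinations.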

[7] = system: HCT-116; test: NCI 60-cell line assay, Colon HCT-116; format: cell-based
[8] = system: UACC-62; test: NCI 60-cell line assay, Melanoma UACC-62; format: cell-based
[9] = system: SN12C; test: NCI 60-cell line assay, Renal SN12C; format: cell-based; details: read-out: GI50 Renal SN12C
[10] = system: OVCAR-3; test: NCI 60-cell line assay, Ovarian OVCAR-3; format: cell-based
[11] = system: SF-539; test: NCI 60-cell line assay, CNS SF-539; format: cell-based; details: read-out: GI50 CNS SF-539
[12] = system: NCI-60 cell line panel; test: NCI 60-cell line assay, mean over whole panel; format: cell-based; details: for IC50: read-out: MGM (mean concentration that caused 50% growth inhibition in all 60 cell lines)
[13] = system: HOP-62; test: NCI 60-cell line assay, Lung HOP-62; format: cell-based
[14] = molecular target: T1, steroid sulfatase (STS) (Homo sapiens, UniProt P08842); test: In vitro cell-free sulfatase assay, JEG-3 lysate; format: biochemical
T1 sequence (P08842 22-583): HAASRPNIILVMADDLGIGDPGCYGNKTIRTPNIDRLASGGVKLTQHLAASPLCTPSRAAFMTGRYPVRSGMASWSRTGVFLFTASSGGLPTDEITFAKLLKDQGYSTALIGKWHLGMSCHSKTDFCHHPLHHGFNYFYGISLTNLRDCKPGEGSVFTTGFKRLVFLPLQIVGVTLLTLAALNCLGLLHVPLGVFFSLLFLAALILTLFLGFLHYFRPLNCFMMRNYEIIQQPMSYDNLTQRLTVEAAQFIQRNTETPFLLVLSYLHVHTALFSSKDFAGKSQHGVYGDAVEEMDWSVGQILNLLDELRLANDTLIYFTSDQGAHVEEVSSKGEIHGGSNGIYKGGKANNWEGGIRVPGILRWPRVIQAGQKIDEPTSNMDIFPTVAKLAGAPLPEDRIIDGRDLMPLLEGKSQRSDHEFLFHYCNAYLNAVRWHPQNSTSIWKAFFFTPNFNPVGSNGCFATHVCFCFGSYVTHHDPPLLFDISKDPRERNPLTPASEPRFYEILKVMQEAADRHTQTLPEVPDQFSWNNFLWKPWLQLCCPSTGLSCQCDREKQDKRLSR

[15] = molecular target: T1, steroid sulfatase (STS); test: In vitro whole cell sulfatase assay, intact JEG-3 cells; format: cell-based
[16] = MCF-7, full media, 96 h, mean of two determinations
[17] = NCI-60, mean of three determinations
[18] = wet DMSO-d6, 25 °C, 0 days, 1H NMR
[19] = wet DMSO-d6, 25 °C, 15 days, 1H NMR
[20] = wet DMSO-d6, 25 °C, 30 days, 1H NMR
[21] = Homo sapiens, HCT-116, read-out: GI50 Colon HCT-116
[22] = Homo sapiens, UACC-62, read-out: GI50 Melanoma UACC-62
[23] = Homo sapiens, OVCAR-3, read-out: GI50 Ovarian OVCAR-3
[24] = Homo sapiens, HOP-62, read-out: GI50 Lung HOP-62

In the case of COc1ccc(/C=C\c2cc(OC)c(OC)c(OC)c2)cc1O [CA-4, combretastatin A-4, reference compound], the “Colchicine binding (% Inhibition)” value [1] is reported as 98 ± 1%.
In the case of COc1cc2c(cc1O)CC[C@@H]1[C@@H]2CC[C@]2(C)[C@@H](O)CC[C@@H]12 [Compound 1, 2-Methoxyestradiol, reference compound], the bioavailability [2] is listed as about 1%, the IC50 [3] is listed as 8.3 ± 0.8 µM and the “Colchicine binding (% Inhibition)” value [1] is listed as 36 ± 3%.
For COc1cc2c(cc1OS(N)(=O)=O)CC[C@@H]1[C@@H]2CC[C@]2(C)[C@@H](OS(N)(=O)=O)CC[C@@H]12 [Compound 4, 2-methoxyestradiol-3,17-O,O-bissulfamate, reference compound], the bioavailability [2] is given as about 85%, the IC50 [3] is given as 2.3 ± 0.1 µM and the GI50 [4, 16] is given as 520 nM. The “Colchicine binding (% Inhibition)” value [1] was 33 ± 3%, the “% of the compound in the reaction mixture, 0 days” value [5] was 100% and the “% of the compound in the reaction mixture, 15 days” value (shortened to “% of the compound … 15 days”) [5] was 81%. For the same molecule, the “% of the compound in the reaction mixture, 30 days” value (shortened to “% of the compound … 30 days”) [5] was 69% and the “% hydrolysed (conversion into the phenol) after 30 days” value ([5]; 30 days) was 31%.
Work on C[C@]12CC[C@@H]3c4cc(OC(F)F)c(O)cc4CC[C@H]3[C@@H]1CC[C@@H]2O [Compound 9, 2-Difluoromethoxy-3,17β-bis-hydroxyestra-1,3,5(10)-triene] yielded a GI50 ([6]; Homo sapiens, MDA-MB-231, 48 h) of 3030 nM, an IC50 [3] of 12.4 ± 0.1 µM and a GI50 ([4]; Homo sapiens, MCF7, 96 h) of 2600 nM.
C[C@]12CC[C@@H]3c4cc(OC(F)F)c(OS(N)(=O)=O)cc4CC[C@H]3[C@@H]1CC[C@@H]2OS(N)(=O)=O [Compound 10, 2-Difluoromethoxy-3–17β-bis-sulfamoyloxyestra-1,3,5(10)-triene] gave a GI50 ([7]; read-out: GI50 Colon HCT-116, NCI-60, mean of three determinations) of 474 nM, a GI50 ([6]; MDA MB-231, 48 h, mean of three determinations) of 740 nM and a GI50 ([8]; read-out: GI50 Melanoma UACC-62, NCI-60, mean of three determinations) of 564 nM. The IC50 [3] was 3.9 ± 0.5 µM, the “fold less active than CA-4 in tubulin assembly” value ([3]; vs CA-4) was “about 3 fold” and the GI50 [9, 17] was 567 nM. For the same molecule, the GI50 [4, 16] was 280 nM, the GI50 ([10]; read-out: GI50 Ovarian OVCAR-3, NCI-60, mean of three determinations) was 527 nM and the GI50 [11, 17] was 266 nM. The “Colchicine binding (% Inhibition)” value [1] was 19 ± 0.5%, the “overall anti-proliferative activity in NCI 60-cell line panel (in words)” value ([12]; average GI50, NCI-60) was “sub-micromolar” and the IC50 ([12]; all 60 cell lines) was 661 nM. The “% of the compound in the reaction mixture, 0 days” value [5, 18] was 100%, the “% of the compound … 15 days” value [5, 19] was 32% and the “% of the compound … 30 days” value [5, 20] was 8%. The T1/2 of hydrolysis ([5]; wet DMSO-d6, estimated from Table 1) was ~ 10 days, the “% hydrolysed (conversion into the phenol) after 30 days” value ([5]; 30 days) was 92% and the GI50 ([13]; read-out: GI50 Lung HOP-62, NCI-60, mean of three determinations) was 1980 nM.
C[C@]12CC[C@@H]3c4cc(OC(F)F)c(O)cc4CC[C@H]3[C@@H]1CC[C@@H]2OS(N)(=O)=O [Compound 11, 2-Difluoromethoxy-3-hydroxy-17β-sulfamoyloxyestra-1,3,5(10)-triene] gave a GI50 [7, 21] of 375 nM, a GI50 ([6]; Homo sapiens, MDA-MB-231, 48 h) of over 10000 nM and an IC50 [14] of over 5000 nM. The “STS inhibition in JEG-3 lysate (in words)” value ([14]; JEG-3 lysate) was “inactive”, the GI50 [8, 22] was 460 nM and the IC50 [3] was over 20 µM. It also gave a GI50 ([9]; Homo sapiens, SN12C) of 1220 nM, a GI50 ([4]; Homo sapiens, MCF7, 96 h) of over 5000 nM and a GI50 [10, 23] of 383 nM. The GI50 ([11]; Homo sapiens) was 427 nM, the IC50 ([12]; 60 cell) was 813 nM and the “% of the compound in the reaction mixture, 0 days” value [5, 18] was 0%. For the same molecule, the “% of the compound … 15 days” value [5, 19] was 68%, the “% of the compound … 30 days” value [5, 20] was 92% and the GI50 [13, 24] was 648 nM.
In the case of C[C@]12CC[C@@H]3c4cc(OC(F)F)c(OS(N)(=O)=O)cc4CC[C@H]3[C@@H]1CC[C@@H]2O [Compound 12, 2-Difluoromethoxy-3-sulfamoyloxy-17β-hydroxyestra-1,3,5(10)-triene], the GI50 [7, 21] is reported as 406 nM, the GI50 ([6]; Homo sapiens, MDA-MB-231, 48 h) is reported as 1110 nM and the IC50 [14] is reported as 75 nM. The GI50 [8, 22] was 498 nM, the IC50 [3] was 6.6 ± 0.7 µM and the GI50 ([9]; Homo sapiens, SN12C) was 692 nM. It also gave a GI50 ([4]; Homo sapiens, MCF7, 96 h) of 1100 nM, a GI50 [10, 23] of 386 nM and a GI50 ([11]; Homo sapiens) of 313 nM. The “Colchicine binding (% Inhibition)” value [1] was 22 ± 1%, the IC50 ([12]; 60 cell) was 646 nM and the IC50 [15] was 18.6 nM. The GI50 [13, 24] was 634 nM.
Work on C[C@]12CC[C@@H]3c4cc(OC(F)F)c(O)cc4CC[C@H]3[C@@H]1CCC2=O [Compound 15, 2-Difluoromethoxy-3-hydroxyestra-1,3,5(10)-trien-17-one] yielded a GI50 ([6]; Homo sapiens, MDA-MB-231, 48 h) of over 10000 nM, an IC50 [3] of over 20 µM and a GI50 ([4]; Homo sapiens, MCF7, 96 h) of over 5000 nM.
With C[C@]12CC[C@@H]3c4cc(OC(F)F)c(OS(N)(=O)=O)cc4CC[C@H]3[C@@H]1CCC2=O [Compound 16, 2-Difluoromethoxy-3-sulfamoyloxyestra-1,3,5(10)-trien-17-one] the GI50 ([6]; Homo sapiens, MDA-MB-231, 48 h) was 990 nM, the IC50 [14] was 56 nM and the IC50 [3] was 4.3 ± 0.2 µM. The GI50 ([4]; Homo sapiens, MCF7, 96 h) was 580 nM, the “Colchicine binding (% Inhibition)” value [1] was 32 ± 4% and the IC50 [15] was 5.6 nM.
For COc1cc2c(cc1O)CC[C@@H]1[C@@H]2CC[C@]2(C)[C@@H](OS(N)(=O)=O)CC[C@@H]12 [Compound 22], the “% of the compound in the reaction mixture, 0 days” value [5, 18] was 0%, the “% of the compound … 15 days” value [5, 19] was 19% and the “% of the compound … 30 days” value [5, 20] was 31%.
With C[C@]12CC[C@@H]3c4cc(C(F)F)c(OS(N)(=O)=O)cc4CC[C@H]3[C@@H]1CCC2=O [Compound 23, 2-difluoromethylestrone sulfamate, reference compound] the “times more potent than 16, JEG-3 lysate assay” value ([14]; vs 16) was “about 3 times”, the “times more potent than 16, whole cells” value ([15]; vs 16) was “about 100 times” and the “% of the compound in the reaction mixture, 0 days” value [5, 18] was 100%. For the same molecule, the “% of the compound … 15 days” value [5, 19] was 24% and the “% of the compound … 30 days” value [5, 20] was 5%.
